Measurements reported in ChEMBL document CHEMBL3817747 (J Med Chem, 2016).

These molecules were tested on Influenza A virus (assay: Antiviral activity against oseltamivir-resistant Influenza A virus A/WSN/1933(H1N1) infected in MDCK cells assessed as protection against virus-induced cytopathic effect after 48 hrs by CellTiter 96 AQueous Non-Radioactive cell proliferation assay).
Assay type: functional, organism-based
Procedure, shortened: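 Virus stock (100 TCID50, TCID50 set by serial dilution on MDCK and Reed–Müench) mixed 1:1 with inhibitor at varied concentrations, then used to infect MDCK cells (1 × 10^5 cells/mL) grown in DMEM with 10% FBS. Incubated 48 h, 37 °C, 5% CO2. CPE read by MTS-type reagent, 15 min, A490. EC50 from curve fit of % CPE vs concentration; mean ± SD of three experiments.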

For `CCC(CC)[C@H](NC(C)=O)[C@@H]1C[C@@H](P(=O)(O)O)C[C@H]1NC(=N)N`, which EC50 is on record?
Its EC50 is 343 nM.

Which EC50 does the source give for `CCOP(=O)(O)[C@@H]1C[C@@H]([C@@H](NC(C)=O)C(CC)CC)[C@H](NC(=N)N)C1` here?
Its EC50 is 88.7 nM.

`CCC(CC)[C@H](NC(C)=O)[C@@H]1C=C(P(=O)(O)O)C[C@H]1NC(=N)N` was tested. Which EC50 did it give?
The EC50 was 50.3 nM.

`CCCCCCOP(=O)(O)[C@@H]1C[C@@H]([C@@H](NC(C)=O)C(CC)CC)[C@H](NC(=N)N)C1` was tested. Which EC50 did it give?
The EC50 was 43.2 nM.

For `CCCCCCOP(=O)(O)C1=C[C@@H]([C@@H](NC(C)=O)C(CC)CC)[C@H](NC(=N)N)C1`, which EC50 is on record?
The EC50 was 18.5 nM.

With `CCOP(=O)(O)[C@H]1C[C@@H](NC(=N)N)[C@H]([C@@H](NC(C)=O)C(CC)CC)[C@@H]1O` as the molecule, how does the EC50 read?
The EC50 was 66.5 nM.

With `CCCCCCOP(=O)(O)[C@H]1C[C@@H](NC(=N)N)[C@H]([C@@H](NC(C)=O)C(CC)CC)[C@@H]1O` as the molecule, how does the EC50 read?
Its EC50 is 18.6 nM.

`CCC(CC)[C@H](NC(C)=O)[C@@H]1[C@H](O)[C@@H](P(=O)(O)O)C[C@H]1NC(=N)N` was tested. Which EC50 did it give?
Its EC50 is 260 nM.

How did the EC50 turn out when `CCOP(=O)(O)C1=C[C@@H]([C@@H](NC(C)=O)C(CC)CC)[C@H](NC(=N)N)C1` was run?
The EC50 was 19.1 nM.

For `CCC(CC)O[C@@H]1C=C(C(=O)O)C[C@H](N)[C@H]1NC(C)=O` [OSELTAMIVIR CARBOXYLATE], which EC50 is on record?
Its EC50 is 5.5 nM.

For `CCC(CC)[C@H](NC(C)=O)[C@@H]1[C@H](O)[C@@H](C(=O)O)C[C@H]1NC(=N)N` [PERAMIVIR ANHYDROUS], which EC50 is on record?
The EC50 was 1.5 nM.

With `CC(=O)N[C@H]1[C@H]([C@H](O)[C@H](O)CO)OC(C(=O)O)=C[C@@H]1NC(=N)N` [ZANAMIVIR] as the molecule, how does the EC50 read?
Its EC50 is 16.3 nM.
